Measurements: ChEMBL document CHEMBL1128300, “Synthesis and in vivo evaluation of prodrugs of 9-[2-(phosphonomethoxy)ethoxy]adenine” (J Med Chem, 1995)

Legend:
Mus musculus [1] = test: % bioavailability in mice after oral administration of prodrug; type: ADME, organism-based; conditions: in vivo
Summary of the method: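 Female BALB/c mice, fasted 16 h, single oral gavage 0.2 mmol/kg in 1% carboxymethyl cellulose plus 1% Tween 80 in water. Blood from three mice per time point pooled, ethanol-deproteinized, analysed by reversed-phase C18 HPLC (ion-pair phosphate buffer pH 2.6 / methanol gradient). Bioavailability as oral AUC of released parent phosphonate expressed as percent of intravenous AUC of its sodium salt.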

Mus musculus [2] = test: Concentration of the 9-[2-(Phosphonomethoxy)ethoxy]adenine in the blood following oral administration in mice; type: ADME, organism-based; parameters: unit not given here; conditions: in vivo
Summary of the method: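 Single 0.2 mmol/kg oral gavage dose to female BALB/c mice fasted 16 h, vehicle 1% carboxymethyl cellulose plus 1% Tween 80 in water. At each time point blood from three mice pooled, deproteinized with ice-cold ethanol at -20 °C, and parent phosphonate quantified by C18 HPLC with a gradient from pH 2.6 phosphate ion-pair buffer to 80% methanol.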

[3] = tested on: Feline immunodeficiency virus; test: Inhibitory activity against Feline immunodeficiency virus.; type: functional, organism-based
[4] = tested on: Simian immunodeficiency virus; test: Inhibitory activity against Simian immunodeficiency virus.; type: functional, organism-based
[5] = tested on: Human immunodeficiency virus 1; test: Inhibitory activity against HIV-1, in peripheral blood lymphocytes
[6] = tested on: Human immunodeficiency virus 2; test: Inhibitory activity against HIV-2, in peripheral blood lymphocytes

| SMILES | F% (Mus musculus [1]) [%] | AUC (Mus musculus [2]) | further results |
| --- | --- | --- | --- |
| CC(C)(C)C(=O)OCOP(=O)(COCCOn1cnc2c(N)ncnc21)OCOC(=O)C(C)(C)C | 30 | 15 |  |
| Nc1ncnc2c1ncn2OCCOCP(=O)(O)O |  |  | IC50 [3]: 1700 nM; IC50 [4]: 3000 nM; IC50 [5]: 200 nM; IC50 [6]: 300 nM |
| Nc1ncnc2c1ncn2OCCOCP(=O)(Oc1ccc(Br)cc1)Oc1ccc(Br)cc1 | 6 | 3 |  |
| Nc1ncnc2c1ncn2OCCOCP(=O)(OCc1ccccc1)OCc1ccccc1 | 4 | 2 |  |
| Nc1ncnc2c1ncn2OCCOCP(=O)(OCc1ccc(Br)cc1)OCc1ccc(Br)cc1 | 2 | 1 |  |
| COP(=O)(COCCOn1cnc2c(N)ncnc21)OC | 0 | 0 |  |
| Nc1ncnc2c1ncn2OCCOCP(=O)(OCC(Cl)Cl)OCC(Cl)Cl | 6 | 3 |  |
| CC(=O)Oc1ccc(COP(=O)(COCCOn2cnc3c(N)ncnc32)OCc2ccc(OC(C)=O)cc2)cc1 | 8 | 4 |  |
| COc1ccc(OP(=O)(COCCOn2cnc3c(N)ncnc32)Oc2ccc(OC)cc2)cc1 | 10 | 5 |  |
| Nc1ncnc2c1ncn2OCCOCP(=O)(OCCBr)OCCBr | 8 | 4 |  |
| Nc1ncnc2c1ncn2OCCOCP(=O)(OCc1ccc(Cl)cc1)OCc1ccc(Cl)cc1 | 8 | 4 |  |
| CC(=O)Oc1ccccc1OP(=O)(COCCOn1cnc2c(N)ncnc21)Oc1ccccc1OC(C)=O | 10 | 5 |  |
| Nc1ncnc2c1ncn2OCCOCP(=O)(Oc1ccccc1)Oc1ccccc1 | 26 | 13 |  |
| Cl.Nc1ncnc2c1ncn2OCCOCP(=O)(Oc1ccccc1)Oc1ccccc1 | 50 | 25 |  |
| CC(C)C(=O)Oc1ccc(COP(=O)(COCCOn2cnc3c(N)ncnc32)OCc2ccc(OC(=O)C(C)C)cc2)cc1 | 1 | 0.5 |  |
| CC(C)OP(=O)(COCCOn1cnc2c(N)ncnc21)OC(C)C | 10 | 5 |  |
| Cc1ccccc1OP(=O)(COCCOn1cnc2c(N)ncnc21)Oc1ccccc1C | 22 | 11 |  |
| CC(C)(C)OC(=O)c1ccc(OP(=O)(COCCOn2cnc3c(N)ncnc32)Oc2ccc(C(=O)OC(C)(C)C)cc2)cc1 | 0 | 0 |  |
| CC(OC(=O)C(C)(C)C)OP(=O)(COCCOn1cnc2c(N)ncnc21)OC(C)OC(=O)C(C)(C)C (stereo unspecified) | 74 | 37 |  |
| CC(=O)Oc1ccc(OP(=O)(COCCOn2cnc3c(N)ncnc32)Oc2ccc(OC(C)=O)cc2)cc1 | 8 | 4 |  |
| CCOP(=O)(COCCOn1cnc2c(N)ncnc21)OCC | 8 | 4 |  |
| CC(OC(=O)C(C)C)OP(=O)(COCCOn1cnc2c(N)ncnc21)OC(C)OC(=O)C(C)C (stereo unspecified) | 24 | 12 |  |
| CC(C)(CCl)C(=O)OCOP(=O)(COCCOn1cnc2c(N)ncnc21)OCOC(=O)C(C)(C)CCl | 0 | 0 |  |
| CC(=O)OCc1ccc(OP(=O)(COCCOn2cnc3c(N)ncnc32)Oc2ccc(COC(C)=O)cc2)cc1 | 0 | 0 |  |
| CC(C)OP(=O)(COCCOn1cnc2c(N)ncnc21)OCC(=O)OC(C)(C)C (stereo unspecified) | 0 | 0 |  |
| CCCCOP(=O)(COCCOn1cnc2c(N)ncnc21)OCCCC | 0 | 0 |  |
| CCOCCOP(=O)(COCCOn1cnc2c(N)ncnc21)OCCOCC | 0 | 0 |  |
